Active and inactive are the calls of the source. No cut-off for these calls is given here.
How the values were obtained:
Homo sapiens [1] = species: Homo sapiens; experiment: Selectivity for human recombinant kappa opioid receptor over human recombinant delta opioid receptor
[2] = molecular target: Delta-type opioid receptor (Homo sapiens, UniProt P41143); experiment: Displacement of [125I]IOXY from human recombinant delta opioid receptor expressed in CHO cells; type: cell-based
Homo sapiens [3] = species: Homo sapiens; experiment: Selectivity for human recombinant kappa opioid receptor over human recombinant mu opioid receptor
Mu-type opioid receptor [4] = molecular target: T1, Mu-type opioid receptor (Homo sapiens, UniProt P35372); experiment: Displacement of [125I]IOXY from human recombinant mu opioid receptor expressed in CHO cells; type: cell-based
[5] = molecular target: T2, Kappa-type opioid receptor (Homo sapiens, UniProt P41145); experiment: Displacement of [125I]IOXY from human recombinant kappa opioid receptor expressed in CHO cells; type: cell-based
Mu-type opioid receptor [6] = molecular target: T1, Mu-type opioid receptor; experiment: Agonist activity at human recombinant mu opioid receptor expressed in CHO cells by [35S]GTP-gamma-S binding assay; type: functional, cell-based
Mu-type opioid receptor [7] = molecular target: T1, Mu-type opioid receptor; experiment: Agonist activity at human recombinant mu opioid receptor expressed in CHO cells by [35S]GTP-gamma-S binding assay relative to DAMGO; type: functional, cell-based
[8] = molecular target: T2, Kappa-type opioid receptor; experiment: Agonist activity at human recombinant kappa opioid receptor expressed in CHO cells by [35S]GTP-gamma-S binding assay; type: functional, cell-based
[9] = molecular target: T2, Kappa-type opioid receptor; experiment: Agonist activity at human recombinant kappa opioid receptor expressed in CHO cells by [35S]GTPgammaS binding assay relative to (-)-U50,488; type: functional, cell-based
Mu-type opioid receptor [10] = molecular target: T1, Mu-type opioid receptor; experiment: Agonist activity at human mu opioid receptor expressed in CHO cells assessed as increase in ERK phosphorylation after 10 mins; type: functional, cell-based
Outline: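 CHO cells stably expressing human MOR1 (~800 fmol/mg membrane protein), serum-starved 30 min at 37°C, then treated 10 min, with naloxone present where indicated. Lysates were run on SDS-PAGE and immunoblotted for total ERK1/2, then stripped and reprobed for phospho-ERK (Tyr204), with HRP chemiluminescence detection. Densitometry; at least three experiments in triplicate.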

Mu-type opioid receptor [11] = molecular target: T1, Mu-type opioid receptor; experiment: Agonist activity at mu opioid receptor expressed in HEK293 cells assessed as induction of beta-arrestin-2-GFP plasma membrane translocation at 10 uM after 10 mins; type: functional, cell-based
Outline: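 HEK-293 cells stably expressing MOR (~1000 fmol/mg membrane protein), or transiently expressing MOR1, were transiently transfected with βarr2-GFP (2 μg), with or without GRK2 (1.5 μg). After 24–36 h at 37°C and 30 min serum starvation, basal images were taken. Drug was then applied at 10 μM for 10 min, with confocal imaging each minute; cells shown at 5 min. At least 3 independent experiments.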

T1 sequence (P35372 whole entry): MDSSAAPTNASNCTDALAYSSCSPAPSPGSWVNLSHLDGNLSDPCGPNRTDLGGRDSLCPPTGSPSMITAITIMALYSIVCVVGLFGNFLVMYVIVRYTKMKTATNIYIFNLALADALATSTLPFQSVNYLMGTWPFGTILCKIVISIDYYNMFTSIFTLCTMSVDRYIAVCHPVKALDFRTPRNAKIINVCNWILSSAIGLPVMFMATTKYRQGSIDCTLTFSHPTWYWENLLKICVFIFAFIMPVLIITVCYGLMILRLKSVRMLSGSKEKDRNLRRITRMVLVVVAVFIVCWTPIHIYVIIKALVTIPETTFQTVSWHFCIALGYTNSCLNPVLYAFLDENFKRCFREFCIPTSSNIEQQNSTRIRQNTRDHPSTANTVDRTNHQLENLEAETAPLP
T2 sequence (P41145 whole entry): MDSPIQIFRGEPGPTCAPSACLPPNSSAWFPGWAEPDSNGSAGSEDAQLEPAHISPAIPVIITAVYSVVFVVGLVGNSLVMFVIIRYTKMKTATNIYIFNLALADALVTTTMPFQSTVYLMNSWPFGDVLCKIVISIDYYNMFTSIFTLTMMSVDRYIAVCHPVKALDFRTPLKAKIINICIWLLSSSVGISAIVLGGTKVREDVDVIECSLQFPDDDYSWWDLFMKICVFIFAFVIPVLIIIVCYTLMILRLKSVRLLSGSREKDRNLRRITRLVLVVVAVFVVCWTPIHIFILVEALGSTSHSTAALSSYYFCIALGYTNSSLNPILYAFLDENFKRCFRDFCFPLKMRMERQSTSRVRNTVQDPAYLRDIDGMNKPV
Delta-type opioid receptor, sequence (P41143 whole entry): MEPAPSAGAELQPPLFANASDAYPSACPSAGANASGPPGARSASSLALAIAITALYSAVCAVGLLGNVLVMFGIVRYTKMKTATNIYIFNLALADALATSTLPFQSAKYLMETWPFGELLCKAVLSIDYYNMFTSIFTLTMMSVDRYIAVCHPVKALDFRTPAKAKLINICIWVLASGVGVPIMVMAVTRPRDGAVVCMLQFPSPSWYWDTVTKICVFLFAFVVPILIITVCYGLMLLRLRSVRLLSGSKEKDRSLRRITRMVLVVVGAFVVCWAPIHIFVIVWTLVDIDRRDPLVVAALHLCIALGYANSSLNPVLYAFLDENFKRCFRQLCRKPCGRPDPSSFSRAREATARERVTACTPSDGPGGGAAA

Structure (SMILES) | Ratio Ki (Homo sapiens [1]) | Ki [2] [nM] | Ratio Ki (Homo sapiens [3]) | Ki (Mu-type opioid receptor [4]) [nM] | Ki [5] [nM] | EC50 (Mu-type opioid receptor [6]) [nM] | Emax (Mu-type opioid receptor [7]) [%] | EC50 [8] [nM] | Emax [9] [%] | Activity (Mu-type opioid receptor [10]) | Activity (Mu-type opioid receptor [11])
COC(=O)[C@@H]1C[C@H](OC(=O)C2CCCCC2)C(=O)[C@H]2[C@@]1(C)CC[C@H]1C(=O)O[C@H](c3ccoc3)C[C@]21C | > 5 | > 10000 | 0.5 | 1030 | 2010 |  |  |  |  |  | 
COC(=O)[C@@H]1C[C@H](OC(=O)c2ccccc2Br)C(=O)[C@H]2[C@@]1(C)CC[C@H]1C(=O)O[C@H](c3ccoc3)C[C@]21C | > 100 |  | 1.2 |  |  |  |  |  |  |  | 
COC(=O)[C@@H]1C[C@H](O)C(=O)[C@H]2[C@@]1(C)CC[C@H]1C(=O)O[C@H](c3ccoc3)C[C@]21C [SALVINORIN B] |  | > 10000 |  | > 10000 |  |  |  |  |  |  | 
COC(=O)[C@@H]1C[C@H](OC(=O)c2cccc(OC)c2)C(=O)[C@H]2[C@@]1(C)CC[C@H]1C(=O)O[C@H](c3ccoc3)C[C@]21C | 2 | 1140 | 0.05 | 30 | 550 | 1670 | 72 | 3590 | 97 |  | 
COC(=O)[C@@H]1C[C@H](OC(=O)c2ccc(OC)cc2)C(=O)[C@H]2[C@@]1(C)CC[C@H]1C(=O)O[C@H](c3ccoc3)C[C@]21C | 3 | 1860 | 0.12 | 70 | 540 | 830 | 94 | 2610 | 106 | Dose-dependent effect | 
COC(=O)[C@@H]1C[C@H](OC(=O)c2cccc([N+](=O)[O-])c2)C(=O)[C@H]2[C@@]1(C)CC[C@H]1C(=O)O[C@H](c3ccoc3)C[C@]21C | > 12 | > 10000 | > 12 | > 10000 | 800 |  |  |  |  |  | 
COC(=O)[C@@H]1C[C@H](NS(C)(=O)=O)C(=O)[C@H]2[C@@]1(C)CC[C@H]1C(=O)O[C@H](c3ccoc3)C[C@]21C | > 38 | > 10000 | > 38 | > 10000 | 260 |  |  |  |  |  | 
COC(=O)[C@@H]1C[C@H](OC(=O)c2ccccc2OC)C(=O)[C@H]2[C@@]1(C)CC[C@H]1C(=O)O[C@H](c3ccoc3)C[C@]21C | > 43 | > 10000 | 7 | 1640 | 230 |  |  |  |  |  | 
COC(=O)[C@@H]1C[C@H](OC(=O)c2cccc3ccccc23)C(=O)[C@H]2[C@@]1(C)CC[C@H]1C(=O)O[C@H](c3ccoc3)C[C@]21C | > 24 | > 10000 | > 24 | > 10000 | 410 |  |  |  |  |  | 
COC(=O)[C@@H]1C[C@H](NC(C)=O)C(=O)[C@H]2[C@@]1(C)CC[C@H]1C(=O)O[C@H](c3ccoc3)C[C@]21C | > 330 | > 10000 | 13 | 4180 | 30 |  |  | 120 | 108 |  | 
COC(=O)[C@@H]1C[C@H](NS(=O)(=O)c2ccccc2)C(=O)[C@H]2[C@@]1(C)CC[C@H]1C(=O)O[C@H](c3ccoc3)C[C@]21C | > 7 | > 10000 | > 7 | > 10000 | 1400 |  |  |  |  |  | 
COC(=O)[C@@H]1C[C@H](OC(=O)c2cccs2)C(=O)[C@H]2[C@@]1(C)CC[C@H]1C(=O)O[C@H](c3ccoc3)C[C@]21C | 5 |  | 0.04 |  |  | 1150 | 95 |  |  |  | 
COC(=O)[C@@H]1C[C@H](SC(=O)c2ccccc2)C(=O)[C@H]2[C@@]1(C)CC[C@H]1C(=O)O[C@H](c3ccoc3)C[C@]21C | 1.4 | 1930 | 0.21 | 290 | 1410 |  |  |  |  |  | 
COC(=O)[C@@H]1C[C@H](OC(=O)c2ccsc2)C(=O)[C@H]2[C@@]1(C)CC[C@H]1C(=O)O[C@H](c3ccoc3)C[C@]21C | 9 | 690 | 0.16 | 10 | 80 | 690 | 108 | 840 | 95 |  | 
COC(=O)[C@@H]1C[C@H](OC(=O)c2ccc([N+](=O)[O-])cc2)C(=O)[C@H]2[C@@]1(C)CC[C@H]1C(=O)O[C@H](c3ccoc3)C[C@]21C | 0.45 | > 10000 | 13 | 260 | 570 | 1370 | 46 |  |  | Dose-dependent effect | 
COC(=O)[C@@H]1C[C@H](OC(=O)c2ccccc2)C(=O)[C@H]2[C@@]1(C)CC[C@H]1C(=O)O[C@H](c3ccoc3)C[C@]21C | 12 |  | 0.13 |  |  |  |  |  |  |  | 
COC(=O)[C@@H]1C[C@H](NC(=O)c2ccccc2)C(=O)[C@H]2[C@@]1(C)CC[C@H]1C(=O)O[C@H](c3ccoc3)C[C@]21C | 0.11 | 810 | 0.0004 | 3.1 | 7430 | 360 | 134 |  |  | Dose-dependent effect | Active
COC(=O)[C@@H]1C[C@H](OC(=O)c2cccc(Br)c2)C(=O)[C@H]2[C@@]1(C)CC[C@H]1C(=O)O[C@H](c3ccoc3)C[C@]21C | > 100 |  | 1.6 |  |  |  |  |  |  |  | 
COC(=O)[C@@H]1C[C@H](OC(=O)c2ccc3ccccc3c2)C(=O)[C@H]2[C@@]1(C)CC[C@H]1C(=O)O[C@H](c3ccoc3)C[C@]21C | > 2 | > 10000 | 0.03 | 180 | 5490 |  |  |  |  |  | 
COC(=O)[C@@H]1C[C@H](OC(=O)c2ccc(Br)cc2)C(=O)[C@H]2[C@@]1(C)CC[C@H]1C(=O)O[C@H](c3ccoc3)C[C@]21C | 2 |  | 0.01 |  |  | 4890 | 108 |  |  | Dose-dependent effect | 
COC(=O)[C@@H]1C[C@H](OC(=O)c2cc3ccccc3o2)C(=O)[C@H]2[C@@]1(C)CC[C@H]1C(=O)O[C@H](c3ccoc3)C[C@]21C | 8 | 580 | 0.14 | 10 | 70 | 1680 | 104 | 1120 | 109 |  | 
COC(=O)[C@@H]1C[C@H](OC(=O)c2ccccc2[N+](=O)[O-])C(=O)[C@H]2[C@@]1(C)CC[C@H]1C(=O)O[C@H](c3ccoc3)C[C@]21C | > 11 | > 10000 | 8 | 7550 | 900 |  |  |  |  |  | 
